Data on 16 compounds can be found in PubChem BioAssay.

Calls of active or inactive are those of the source.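 How the source made its calls, unless noted: active means viability at or under a set limit in both replicates, limit being median viability minus 3 SD (cut at about 48% in these data, passing the limit was not always enough); inconclusive means at or under the limit in just one replicate; inactive means at or above the limit in both replicates.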

Experiment [1] is described as follows: reducers of endogenous Her2 protein level, primary screen, SKBR3 breast tumor cells, AlphaScreen, ATP viability (AID 461;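 active means Her2 level under about 52% in both replicate screens, with viability over 70% of control, limit read from the data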;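 on Her2 level: lower value means less Her2 protein in the cells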;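 on viability: percent of carrier control wells set as 100% viability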). The following applies: 18-24 h, measured here: SKBR3 viability, ATP luminescence, at 10 µM.
Experiment [2] addresses Receptor tyrosine-protein kinase erbB-2 (Homo sapiens) (UniProt P04626). Described as above. Conditions: 18-24 h, at 10 µM, stronger effect = lower value.
Experiment [3] is described as follows: SK-BR-3 cell growth inhibitors, pilot screen, 24 h, human (AID 572;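 active means viability at or below 10% of carrier control in both of two separate runs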;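 further: compound exposure lasted between 18 and 24 h rather than exactly 24 h; 100% = carrier-treated control wells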). Conditions: SK-BR-3 viability, CellTiter-Glo luminescence, at 10 µM, stronger effect = lower value.
The nature of experiment [4]: HUVEC growth inhibition – cell-based, human, primary screen (AID 575;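 active means viability at or below 30% in both replicate assays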;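 further: 100% = median of untreated cell wells with 0.1% DMSO on each plate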). Conditions: HUVEC proliferation, CellTiter-Glo luminescence, 72 h; at 10 µM; stronger effect = lower value. An outline of the steps:
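Assay system: primary human umbilical vein endothelial cells / Buffer or medium: endothelial basal medium with 2% FBS plus growth supplements / Compound dosing: one dose, 10 µM final, 0.1% DMSO / Timing: 72 h treatment at 37 °C / Signal: CTG luminescence / Benchmarks: 32 DMSO-only cell-control wells (high), 32 MePR drug-control wells (low) per plate / Plate: collagen-coated 384-well format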

Experiment [5] is described as follows: growth inhibitors of H69AR lung tumor, primary screen, human, duplicate replicates (AID 580).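 Further: 100% = mean luminescence of untreated wells and 0% = no signal.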 The following applies: H69AR lung tumor cells viability, ATP luminescence, 72 h; at 10 µM; stronger effect = lower value.
The nature of experiment [6]: reversal of MRP1-mediated doxorubicin resistance, pilot screen, H69AR cells, doxorubicin co-treatment (AID 601;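 active means viability loss from added drug above about 55%, and viability with drug at most 40%, in both replicates, limit read from the data, passing the limit was not always enough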). Conditions: CellTiter-Glo, 72 h, at 10 µM; for differential viability (reversal): stronger effect = higher value.
A short description of experiment [7]: 384-well plate pilot, post-Golgi transport modulator project, inhibition of yeast transport mutant growth (AID 636; in the data active means inhibition above about 31%). Conditions: absorbance 615 nm, about 18 h, stronger effect = higher value.
Experiment [8] is described as follows: growth suppression of yeast trafficking mutant, preliminary HTS, modulators of trafficking downstream of Golgi apparatus project, 1536-format plate, OD 615 nm (AID 637; in the data active means inhibition above about 30%). Conditions: yeast transport mutant growth, absorbance 615 nm, 18 h; stronger effect = higher value.
[9] abbreviates: H69AR cells + 2 uM doxorubicin, measured here: viability with 2 uM doxorubicin, stronger effect = lower value.
[10] abbreviates: H69AR cells, compound alone cytotoxicity.

Chain of Receptor tyrosine-protein kinase erbB-2 (Homo sapiens) (P04626 whole entry, looked up): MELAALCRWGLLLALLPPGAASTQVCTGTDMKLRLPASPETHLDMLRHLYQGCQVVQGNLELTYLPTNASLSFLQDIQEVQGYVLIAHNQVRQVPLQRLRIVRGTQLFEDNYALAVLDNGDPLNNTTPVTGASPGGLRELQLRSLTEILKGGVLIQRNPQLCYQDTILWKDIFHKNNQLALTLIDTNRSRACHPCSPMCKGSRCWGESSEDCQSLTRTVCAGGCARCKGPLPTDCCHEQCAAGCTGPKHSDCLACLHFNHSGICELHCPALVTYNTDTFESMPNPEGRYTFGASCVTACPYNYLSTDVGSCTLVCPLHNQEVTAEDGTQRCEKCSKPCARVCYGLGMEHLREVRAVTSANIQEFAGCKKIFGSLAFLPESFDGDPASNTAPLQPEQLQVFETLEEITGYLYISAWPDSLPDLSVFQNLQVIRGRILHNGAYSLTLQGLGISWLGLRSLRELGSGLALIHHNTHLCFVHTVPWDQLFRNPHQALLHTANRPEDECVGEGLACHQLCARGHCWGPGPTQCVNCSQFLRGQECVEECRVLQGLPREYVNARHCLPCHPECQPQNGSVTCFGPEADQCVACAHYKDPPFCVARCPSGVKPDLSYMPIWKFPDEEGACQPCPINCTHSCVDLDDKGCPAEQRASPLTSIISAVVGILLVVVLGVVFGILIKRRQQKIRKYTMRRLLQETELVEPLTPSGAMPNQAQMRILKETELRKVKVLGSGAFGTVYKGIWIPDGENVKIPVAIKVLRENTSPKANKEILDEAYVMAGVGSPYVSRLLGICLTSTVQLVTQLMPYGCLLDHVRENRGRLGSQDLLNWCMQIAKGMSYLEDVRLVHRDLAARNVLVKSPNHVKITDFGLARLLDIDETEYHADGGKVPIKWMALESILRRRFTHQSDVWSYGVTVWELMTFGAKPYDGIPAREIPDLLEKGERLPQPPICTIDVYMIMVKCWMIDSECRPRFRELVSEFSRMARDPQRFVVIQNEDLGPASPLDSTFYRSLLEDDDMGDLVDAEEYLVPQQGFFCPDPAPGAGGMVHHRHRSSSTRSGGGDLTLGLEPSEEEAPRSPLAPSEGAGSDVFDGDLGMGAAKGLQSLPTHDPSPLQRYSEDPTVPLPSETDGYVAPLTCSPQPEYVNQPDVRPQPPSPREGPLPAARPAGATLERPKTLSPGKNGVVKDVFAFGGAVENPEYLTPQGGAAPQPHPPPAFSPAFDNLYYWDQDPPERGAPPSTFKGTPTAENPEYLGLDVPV

Consider `CCOc1cc(-c2nc3ccccn3c2NCC2CCCO2)ccc1O` (stereo not given), for which the viability in experiment [1] was 69.5%; in experiment [3], 69.5% (inactive); in experiment [4] it was 88.7% (inactive); in experiment [5], 40.7% (active); in experiment [6] (setting [9]) it was 35.6%; in experiment [6] (setting [10]), 40.7%. In addition, in experiment [2], the Her2 level was 111% (inactive). For the same compound, in experiment [6] (H69AR cells + 2 uM doxorubicin), the differential viability (reversal) is 5.11% (inactive). For the same compound, the inhibition was 4.27% (inactive) in experiment [7] and 24% (inactive) in experiment [8].
`O=C(O)CC1CCCC(c2ccccc2)C1=O` (stereo not given): the viability in experiment [1] was 97%; in experiment [3], 97% (inactive); in experiment [4] it was 108% (inactive); in experiment [5] it was 99.6% (inactive); in experiment [6] (setting [9]), 93%; in experiment [6] (setting [10]) it was 99.6%. In experiment [2], the Her2 level is 110% (inactive). Also, the differential viability (reversal) in experiment [6] (H69AR cells + 2 uM doxorubicin) is 6.58% (inactive). The inhibition is -6.4% (inactive) in experiment [7] and -9.35% (inactive) in experiment [8].
As to `CCOC(=O)C(C)n1cnc2c(nnn2Cc2ccc(C)cc2)c1=O` (stereo not given), the viability in experiment [1] is 116%; in experiment [3] it was 116% (inactive); in experiment [4], 104% (inactive); in experiment [5] it was 91.9% (inactive); in experiment [6] (setting [9]), 88.7%; in experiment [6] (setting [10]), 91.9%. In experiment [2], the Her2 level is 95.5% (inactive). The differential viability (reversal) in experiment [6] (H69AR cells + 2 uM doxorubicin) is 3.18% (inactive). Moreover, the inhibition in experiment [7] is -9.73% (inactive); in experiment [8], 1.9% (inactive).
`CSc1nc2c(ccc3ccccc32)o1`: the viability in experiment [1] is 114%; in experiment [3] it was 114% (inactive); in experiment [4], 92.4% (inactive); in experiment [5] it was 90.7% (inactive); in experiment [6] (setting [9]), 87.9%; in experiment [6] (setting [10]), 90.7%. Moreover, in experiment [2], the Her2 level was 83.5% (inactive). Also, the differential viability (reversal) in experiment [6] (H69AR cells + 2 uM doxorubicin) is 2.83% (inactive). For the same compound, the inhibition in experiment [7] was -1.32% (inactive); in experiment [8], 6.94% (inactive).
Turning to `Cc1ccc(Cn2c(SCC(C)C)nc3c2c(=O)n(C)c(=O)n3C)cc1`, the viability is 84.5% in experiment [1]; 84.5% (inactive) in experiment [3]; 62.2% (inactive) in experiment [4]; 77.5% (inactive) in experiment [5]; 90.1% in experiment [6] (setting [9]); 77.5% in experiment [6] (setting [10]). The Her2 level in experiment [2] is 75.5% (inactive). The differential viability (reversal) in experiment [6] (H69AR cells + 2 uM doxorubicin) was -12.6% (inactive). Besides, the inhibition in experiment [7] was -1.84% (inactive); in experiment [8] it was 9.34% (inactive).
Regarding `CCCn1c(=O)c2ccccc2n2c(SCc3cc(=O)n4ccsc4n3)nnc12`, the viability in experiment [1] was 79.5%; in experiment [3], 79.5% (inactive); in experiment [4] it was 104% (inactive); in experiment [5], 82.1% (inactive); in experiment [6] (setting [9]), 67.6%; in experiment [6] (setting [10]), 82.1%. For the same compound, the Her2 level in experiment [2] was 90.5% (inactive). For the same compound, in experiment [6] (H69AR cells + 2 uM doxorubicin), the differential viability (reversal) is 14.6% (inactive). The inhibition in experiment [7] was -1.18% (inactive); in experiment [8], -12.1% (inactive).
On to `Cc1nc2sc(C(c3ccc(Br)cc3)N3CC(C)OC(C)C3)c(O)n2n1` (stereo not given), for which the viability was 80% in experiment [1]; 80% (inactive) in experiment [3]; 109% (inactive) in experiment [4]; 105% (inactive) in experiment [5]; 90.2% in experiment [6] (setting [9]); 105% in experiment [6] (setting [10]). In addition, the Her2 level in experiment [2] is 112% (inactive). For the same compound, the differential viability (reversal) in experiment [6] (H69AR cells + 2 uM doxorubicin) was 15.2% (inactive). For the same compound, the inhibition in experiment [7] was -2.21% (inactive); in experiment [8] it was -3.44% (inactive).
Take `Cn1cnnc1SCC(=O)NCc1cccc(C(F)(F)F)c1`: the viability in experiment [1] is 88%; in experiment [3], 88% (inactive); in experiment [4] it was 102% (inactive); in experiment [5], 94.3% (inactive); in experiment [6] (setting [9]), 93.8%; in experiment [6] (setting [10]), 94.3%. Besides, the Her2 level in experiment [2] is 97.5% (inactive). For the same compound, in experiment [6] (H69AR cells + 2 uM doxorubicin), the differential viability (reversal) was 0.52% (inactive). For the same compound, the inhibition in experiment [7] is -5.53% (inactive); in experiment [8], -1.43% (inactive).
For the compound `Cc1c(C#N)sc2nc(-c3ccccc3)nc(N3CCCC3)c12`, the viability in experiment [1] is 85.5%; in experiment [3], 85.5% (inactive); in experiment [4], 82.1% (inactive); in experiment [5] it was 77% (inactive); in experiment [6] (setting [9]), 88.1%; in experiment [6] (setting [10]) it was 77%. Also, in experiment [2], the Her2 level is 83% (inactive). Further, the differential viability (reversal) in experiment [6] (H69AR cells + 2 uM doxorubicin) was -11.2% (inactive). Further, the results for the inhibition in experiment [7] and in experiment [8] were -3.59% (inactive) and -8% (inactive), respectively.
For the compound `COc1ccc(C2CC(c3ccccc3)Nc3nc(NC(=O)c4cccs4)nn32)cc1` (stereo not given), the viability is 81.5% in experiment [1]; 81.5% (inactive) in experiment [3]; 83.3% (inactive) in experiment [4]; 88.3% (inactive) in experiment [5]; 83.4% in experiment [6] (setting [9]); 88.3% in experiment [6] (setting [10]). For the same compound, the Her2 level in experiment [2] is 94.5% (inactive). Besides, the differential viability (reversal) in experiment [6] (H69AR cells + 2 uM doxorubicin) was 4.87% (inactive). For the same compound, the inhibition was -1.69% (inactive) in experiment [7] and -5.08% (inactive) in experiment [8].
In the case of `O=C(COc1ccc(F)cc1Br)N1CCc2ccccc21`, the viability in experiment [1] was 97.5%; in experiment [3], 97.5% (inactive); in experiment [4], 77.3% (inactive); in experiment [5], 75.3% (inactive); in experiment [6] (setting [9]), 81.3%; in experiment [6] (setting [10]), 75.3%. Also, the Her2 level in experiment [2] was 100% (inactive). For the same compound, the differential viability (reversal) in experiment [6] (H69AR cells + 2 uM doxorubicin) is -6% (inactive). The inhibition in experiment [7] is -1.43% (inactive); in experiment [8], -0.33% (inactive).
`COc1cc(-c2nnc(SCC(=O)c3ccc(C)cc3)o2)cc(OC)c1OC`: the viability in experiment [1] is 90%; in experiment [3], 90% (inactive); in experiment [4], 64.8% (inactive); in experiment [5] it was 74.5% (inactive); in experiment [6] (setting [9]), 94.2%; in experiment [6] (setting [10]), 74.5%. Also, the Her2 level in experiment [2] is 97.5% (inactive). Also, the differential viability (reversal) in experiment [6] (H69AR cells + 2 uM doxorubicin) was -19.7% (inactive). Besides, the results for the inhibition in experiment [7] and in experiment [8] were -1.45% (inactive) and 0.16% (inactive), respectively.
Take `CCOC(=O)c1ccccc1NC(=O)N1CCn2c(C)ccc2C1CC` (stereo not given): the viability in experiment [1] was 107%; in experiment [3], 107% (inactive); in experiment [4], 103% (inactive); in experiment [5], 84.8% (inactive); in experiment [6] (setting [9]), 83.2%; in experiment [6] (setting [10]) it was 84.8%. Also, the Her2 level in experiment [2] is 88% (inactive). Also, in experiment [6] (H69AR cells + 2 uM doxorubicin), the differential viability (reversal) was 1.62% (inactive). For the same compound, the inhibition in experiment [7] was -4.46% (inactive); in experiment [8], -4.92% (inactive).
For the compound `O=C(CN1CCN(C(=O)c2ccccc2)CC1)Nc1ncc(Br)cc1Br`, the viability in experiment [1] was 76.5%; in experiment [3], 76.5% (inactive); in experiment [4], 92.2% (inactive); in experiment [5], 77.9% (inactive); in experiment [6] (setting [9]) it was 84.8%; in experiment [6] (setting [10]) it was 77.9%. Also, the Her2 level in experiment [2] is 100% (inactive). In experiment [6] (H69AR cells + 2 uM doxorubicin), the differential viability (reversal) is -6.92% (inactive). The inhibition in experiment [7] was -2.4% (inactive); in experiment [8] it was -5.74% (inactive).
For `CC(C)CNC(=O)c1ccccc1NC(=O)c1ccc(CN2CCOCC2)cc1`, the viability was 92.5% in experiment [1]; 92.5% (inactive) in experiment [3]; 106% (inactive) in experiment [4]; 99.6% (inactive) in experiment [5]; 87.7% in experiment [6] (setting [9]); 99.6% in experiment [6] (setting [10]). The Her2 level in experiment [2] was 96% (inactive). In experiment [6] (H69AR cells + 2 uM doxorubicin), the differential viability (reversal) is 11.9% (inactive). Besides, the values for the inhibition in experiment [7] and in experiment [8] were -5.68% (inactive) and 1.8% (inactive), respectively.
In the case of `O=C(NCCc1ccccc1)C1CCN(S(=O)(=O)N2CCC3(CC2)OCCO3)CC1`, the viability in experiment [1] was 102%; in experiment [3], 102% (inactive); in experiment [4] it was 88.5% (inactive); in experiment [5], 99.3% (inactive); in experiment [6] (setting [9]) it was 88.4%; in experiment [6] (setting [10]) it was 99.3%. Moreover, the Her2 level in experiment [2] was 88.5% (inactive). Further, the differential viability (reversal) in experiment [6] (H69AR cells + 2 uM doxorubicin) was 10.9% (inactive). For the same compound, the inhibition in experiment [7] is -2.37% (inactive); in experiment [8] it was 0.16% (inactive).
